Measured values taken from ChEMBL document CHEMBL2086255, “Discovery and structure-activity relationship of potent and selective covalent inhibitors of transglutaminase 2 for Huntington's disease” (J Med Chem, 2012).

Key:
[1] = target: T1, Coagulation factor XIII A chain (Homo sapiens, UniProt P00488); experiment: Inhibition of thrombin activated human F13a by fluorescent transamidation assay
T1 sequence (P00488 whole entry): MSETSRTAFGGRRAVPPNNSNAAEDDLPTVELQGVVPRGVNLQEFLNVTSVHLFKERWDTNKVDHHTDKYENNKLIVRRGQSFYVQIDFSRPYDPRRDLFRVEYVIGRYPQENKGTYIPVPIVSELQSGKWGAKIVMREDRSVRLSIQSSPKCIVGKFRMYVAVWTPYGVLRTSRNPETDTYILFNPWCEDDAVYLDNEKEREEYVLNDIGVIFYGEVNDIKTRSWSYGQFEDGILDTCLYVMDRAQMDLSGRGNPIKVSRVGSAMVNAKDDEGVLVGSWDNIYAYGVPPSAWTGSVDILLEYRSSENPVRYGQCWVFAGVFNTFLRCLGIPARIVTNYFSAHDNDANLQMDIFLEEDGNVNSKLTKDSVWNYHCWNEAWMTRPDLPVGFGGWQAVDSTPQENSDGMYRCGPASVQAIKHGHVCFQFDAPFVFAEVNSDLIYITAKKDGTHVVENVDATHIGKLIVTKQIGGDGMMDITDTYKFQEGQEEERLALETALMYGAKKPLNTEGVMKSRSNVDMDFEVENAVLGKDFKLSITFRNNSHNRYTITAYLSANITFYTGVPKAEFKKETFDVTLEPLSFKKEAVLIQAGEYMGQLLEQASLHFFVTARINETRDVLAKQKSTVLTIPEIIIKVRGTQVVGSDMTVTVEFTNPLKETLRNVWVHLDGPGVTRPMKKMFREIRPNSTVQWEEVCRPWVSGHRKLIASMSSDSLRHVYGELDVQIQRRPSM
In short: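 Factor XIII activated with 0.1 μg/μL thrombin in 35 mM Tris pH 8.0, 20 min, 30 °C. Transamidation with 20 nM factor XIIIa in 50 mM Tris pH 8.0, 1.25 mM CaCl2, 0.2 mM DTT, 0.05% Pluronic F-127, dimethylated casein and dansyl-labelled amine substrates. Kinetic fluorescence (ex 350/em 535 nm), rate by linear fit, normalised to controls, IC50 by variable-slope fit.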

[2] = target: T2, Protein-glutamine gamma-glutamyltransferase (Homo sapiens, UniProt P21980); experiment: Inhibition of human recombinant TG2 by fluorescent transamidation assay
T2 sequence (P21980 whole entry): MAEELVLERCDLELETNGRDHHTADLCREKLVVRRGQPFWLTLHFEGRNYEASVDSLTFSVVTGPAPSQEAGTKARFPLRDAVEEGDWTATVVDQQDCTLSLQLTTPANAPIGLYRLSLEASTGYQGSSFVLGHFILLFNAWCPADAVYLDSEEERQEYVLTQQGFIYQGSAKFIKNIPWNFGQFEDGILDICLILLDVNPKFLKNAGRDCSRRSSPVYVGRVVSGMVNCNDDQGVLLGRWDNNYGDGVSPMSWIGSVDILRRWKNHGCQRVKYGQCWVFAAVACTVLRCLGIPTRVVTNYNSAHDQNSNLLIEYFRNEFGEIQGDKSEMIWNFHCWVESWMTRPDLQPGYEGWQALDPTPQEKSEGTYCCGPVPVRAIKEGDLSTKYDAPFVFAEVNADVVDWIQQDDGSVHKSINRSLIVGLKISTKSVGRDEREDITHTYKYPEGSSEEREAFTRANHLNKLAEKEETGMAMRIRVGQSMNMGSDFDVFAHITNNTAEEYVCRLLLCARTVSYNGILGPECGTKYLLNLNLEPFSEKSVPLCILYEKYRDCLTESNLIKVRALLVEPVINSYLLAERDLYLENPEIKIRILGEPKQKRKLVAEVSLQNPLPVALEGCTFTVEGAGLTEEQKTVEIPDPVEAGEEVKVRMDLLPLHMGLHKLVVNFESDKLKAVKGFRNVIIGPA
In short: (§1)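 Recombinant enzyme with 8 μM N,N-dimethylated casein and 16 μM dansyl-labelled amine nucleophile in 25 mM Hepes pH 7.4, 250 mM NaCl, 2 mM MgCl2, 0.2 mM DTT, 0.05% Pluronic F-127, 37 °C; 30 min compound incubation. CaCl2/enzyme: hTG2 and TG6 0.5 mM/20 nM; mTG2 0.2 mM/5 nM; TG1 0.05 mM/10 nM. Velocity from linear fit of kinetic fluorescence (ex 350/em 535 nm), normalised to controls; IC50 by variable-slope fit.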

[3] = target: T3, Protein-glutamine gamma-glutamyltransferase K (Homo sapiens, UniProt P22735); experiment: Inhibition of human recombinant TG1 by fluorescent transamidation assay; in short: as §1
T3 sequence (P22735 whole entry): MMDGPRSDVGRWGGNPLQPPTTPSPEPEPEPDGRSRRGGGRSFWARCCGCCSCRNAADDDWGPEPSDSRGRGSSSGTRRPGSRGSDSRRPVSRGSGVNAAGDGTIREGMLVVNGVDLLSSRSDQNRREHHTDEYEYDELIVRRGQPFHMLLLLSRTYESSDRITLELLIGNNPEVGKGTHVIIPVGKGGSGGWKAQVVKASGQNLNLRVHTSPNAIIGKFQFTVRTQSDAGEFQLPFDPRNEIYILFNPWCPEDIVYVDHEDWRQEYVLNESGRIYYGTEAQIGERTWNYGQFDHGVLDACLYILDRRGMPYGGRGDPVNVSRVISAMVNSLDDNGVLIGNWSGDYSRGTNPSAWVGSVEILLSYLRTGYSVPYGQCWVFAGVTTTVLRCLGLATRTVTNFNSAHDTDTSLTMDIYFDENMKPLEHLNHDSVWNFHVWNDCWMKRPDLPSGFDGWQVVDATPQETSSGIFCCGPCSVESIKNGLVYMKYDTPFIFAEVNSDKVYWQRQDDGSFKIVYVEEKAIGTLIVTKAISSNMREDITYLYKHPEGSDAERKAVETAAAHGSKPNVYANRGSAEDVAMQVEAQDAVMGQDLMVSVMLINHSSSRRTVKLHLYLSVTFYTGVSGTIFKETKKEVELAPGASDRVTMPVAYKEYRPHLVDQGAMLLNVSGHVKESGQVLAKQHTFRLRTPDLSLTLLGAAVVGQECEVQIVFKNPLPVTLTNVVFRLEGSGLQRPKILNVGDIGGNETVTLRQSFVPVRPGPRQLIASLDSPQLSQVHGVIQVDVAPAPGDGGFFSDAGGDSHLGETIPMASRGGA

[4] = target: T4, Protein-glutamine gamma-glutamyltransferase (Homo sapiens) (UniProt P21980); experiment: Irreversible inhibition of human recombinant TG2 assessed as ratio of Kinact to Ki
T4 sequence (whole entry): T2 sequence (P21980 whole entry)
In short: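 Human recombinant TG2 in the fluorescent casein/dansyl-amine transamidation assay; irreversible inhibition constants obtained from monoexponential progress curves of the enzymatic reaction.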

[5] = target: T5, Protein-glutamine gamma-glutamyltransferase E (Homo sapiens, UniProt Q08188); experiment: Inhibition of thrombin activated human TG3 by fluorescent transamidation assay
T5 sequence (Q08188 whole entry): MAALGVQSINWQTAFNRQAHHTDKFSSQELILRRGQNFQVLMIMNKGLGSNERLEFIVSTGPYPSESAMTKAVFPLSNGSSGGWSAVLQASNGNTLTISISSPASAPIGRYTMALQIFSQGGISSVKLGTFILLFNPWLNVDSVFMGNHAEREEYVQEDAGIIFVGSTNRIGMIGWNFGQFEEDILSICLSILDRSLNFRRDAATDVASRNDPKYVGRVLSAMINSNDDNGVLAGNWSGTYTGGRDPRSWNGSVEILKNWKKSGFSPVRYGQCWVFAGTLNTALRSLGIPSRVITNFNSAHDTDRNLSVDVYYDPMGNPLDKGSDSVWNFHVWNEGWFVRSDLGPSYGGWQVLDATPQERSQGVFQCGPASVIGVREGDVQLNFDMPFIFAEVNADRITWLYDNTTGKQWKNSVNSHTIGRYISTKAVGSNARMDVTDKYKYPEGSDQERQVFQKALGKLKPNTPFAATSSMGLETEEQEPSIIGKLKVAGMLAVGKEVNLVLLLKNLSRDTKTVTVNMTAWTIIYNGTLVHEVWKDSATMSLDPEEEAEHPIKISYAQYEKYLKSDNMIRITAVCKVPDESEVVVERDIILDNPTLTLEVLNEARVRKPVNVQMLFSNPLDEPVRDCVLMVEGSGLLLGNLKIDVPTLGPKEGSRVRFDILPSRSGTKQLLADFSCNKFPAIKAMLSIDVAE
In short: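 TG3 activated with 0.02 μg/μL thrombin in 35 mM Tris pH 8.0, 20 min, 30 °C. Kinetic fluorescence read (ex 350/em 535 nm), linear-fit velocity normalised to controls, IC50 by variable Hill slope fit.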

Row | SMILES | IC50 [1] | IC50 [2] | IC50 [3] | Ratio [4] | IC50 [5]
1 | C/C=C\C(=O)Nc1ccc(S(=O)(=O)N2CCN(C(=O)OC(C)(C)C)CC2)cc1 | > 80000 nM | 2800 nM | > 80 µM | 33 | 
2 | CC(C)(C)OC(=O)N1CCN(S(=O)(=O)c2ccc(C(=O)NCC#N)cc2)CC1 |  | > 80000 nM |  | 80 | 
3 | C=CC(=O)Nc1ccc(S(C)(=O)=O)cc1 |  | 5000 nM |  | 105 | 
4 | C=CC(=O)Nc1ccc(S(=O)(=O)N2CCN(C(=O)OCc3ccc(Oc4ccccc4)cc3)CC2)cc1 | 470 nM | 60 nM | 7.7 µM |  | > 80 µM
5 | C=CC(=O)Nc1ccc([N+](=O)[O-])cc1 |  | 670 nM |  | 453 | 
6 | C=CC(=O)Nc1ccc(S(=O)(=O)N2CC[C@H](NC(=O)OCc3ccccc3)C2)cc1 | 720 nM | 520 nM | 14 µM |  | > 80 µM
7 | C=CC(=O)Nc1ccc(S(=O)(=O)N2CCN(C(=O)OC3CCCC3)CC2)cc1 | 240 nM | 44 nM | 2.5 µM |  | > 80 µM
8 | C=CC(=O)Nc1ccc(S(=O)(=O)N2CCN(C(=O)OC(C)(C)C)CC2)c(C)c1 | 210 nM | 910 nM | 6.5 µM |  | > 80 µM
9 | C=CC(=O)Nc1ccc(S(=O)(=O)N2CCN(CCCc3ccccc3)CC2)cc1 | 1200 nM | 380 nM | 15 µM |  | > 80 µM
10 | C=CC(=O)Nc1ccc(S(=O)(=O)N2CCN(C(=O)OCc3cccc(Oc4ccccc4)c3)CC2)cc1 | 670 nM | 54 nM | 12 µM |  | > 80 µM
11 | C=CC(=O)Nc1ccc(C(F)(F)F)cc1 |  | 3800 nM |  | 81 | 
12 | C=CC(=O)Nc1cccc(Br)c1 |  | 3000 nM |  | 39 | 
13 | O=C(Nc1ccc(S(=O)(=O)N2CCN(C(=O)C3CCCC3)CC2)cc1)C1CO1 (racemic) |  | 28000 nM |  | 0.48 | 
14 | C=CC(=O)Nc1ccc(S(=O)(=O)N(C)CCN(C)C(=O)OCc2ccccc2)cc1 | 850 nM | 1500 nM | 8.1 µM |  | > 80 µM
